Results reported in ChEMBL document CHEMBL2331329, “Synthesis and biological evaluation of 2-(alkoxycarbonyl)-3-anilinobenzo[b]thiophenes and thieno[2,3-b]pyridines as new potent anticancer agents” (J Med Chem, 2013).

How the values were obtained:
HL-60 = experiment: Cytotoxicity against human HL60 cells after 72 hrs by MTT assay; format: functional, cell-based; details: HL-60, 72 h
HeLa = experiment: Cytotoxicity against human HeLa cells after 72 hrs by MTT assay; format: functional, cell-based
HT-29 = experiment: Cytotoxicity against human HT-29 cells after 72 hrs by MTT assay; format: functional, cell-based; details: HT-29, 72 h
MCF7 = experiment: Cytotoxicity against human MCF7 cells after 72 hrs by MTT assay; format: functional, cell-based; details: MCF7, 72 h
[1] = Cytotoxicity against human SEM cells after 72 hrs by MTT assay; format: functional, cell-based
In short: (§1)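 Cells plated at 8 × 10^3 per well, 18 h at 37 °C, 5% CO2, then fresh medium with graded compound concentrations (DMSO ≤0.25%) for 72 h. Jurkat, SEM, HL-60 grown in RPMI-1640; A549, HeLa, HT-29, MCF-7 in DMEM; 10% FBS with penicillin/streptomycin. MTT viability read-out; IC50 vs 0.25% DMSO controls; mean ± SE of at least three independent experiments.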

Jurkat = experiment: Cytotoxicity against human Jurkat cells after 72 hrs by MTT assay; format: functional, cell-based; in short: as §1
A549 = experiment: Cytotoxicity against human A549 cells after 72 hrs by MTT assay; format: functional, cell-based; details: A549, 72 h
[2] = Cytotoxicity against human A549-T12 cells after 72 hrs by MTT assay; format: functional, cell-based; details: A549, 72 h
In short: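 Mean ± SE of at least three independent experiments. Resistance ratio = IC50 in resistant line/IC50 in nonresistant line.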

[3] = Antitumor activity against mouse BNL 1ME A.7R.1 cells xenografted in Balb/c mouse assessed as reduction in tumor growth at 5 mg/kg, ip QD for 7 days; format: functional; parameters: scale not given: the % may be the effect or the level left; details: route intraperitoneal
In short: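 Male Balb/c mice, 8 weeks old, given 10^7 syngeneic BNL 1ME A.7R.1 hepatoma cells subcutaneously in the dorsal region in 200 μL PBS. Randomised to groups of five. Dosed intraperitoneally once daily for 7 days at 5 mg/kg in 0.9% NaCl with 5% PEG 400 and 0.5% Tween 80, against vehicle and CA-4P. Tumours measured daily by caliper, V = AB2/2; body weight recorded. Mean ± SEM.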

Bos taurus [4] = species on record: Bos taurus; experiment: Displacement of [3H]colchicine from bovine brain tubulin at 5 uM after 20 mins by turbidimetric analysis
[5] = Inhibition of bovine brain tubulin polymerization after 20 mins by turbidimetric analysis; parameters: species or system Bos taurus
In short: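 Bovine brain tubulin (10 μM) preincubated with varying compound concentrations in glutamate buffer at 30 °C, chilled to 0 °C, 0.4 mM GTP added, then warmed to 30 °C in a recording spectrophotometer.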

Bos taurus [6] = species on record: Bos taurus; experiment: Displacement of [3H]colchicine from bovine brain tubulin at 1 uM after 20 mins by turbidimetric analysis
LoVo [7] = experiment: Cytotoxicity against human LoVo cells after 72 hrs by MTT assay; format: functional, cell-based
In short: (§2)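 MTT viability test: 8 × 10^3 cells per well settled 18 h at 37 °C, 5% CO2, then given fresh medium with compound (from 10 mM DMSO stocks, final DMSO ≤0.25%) for 72 h. […] CEMVbl-100 is a vinblastine-selected P-gp line; LoVoDoxo is grown in Ham's F12 with 0.1 μg/mL doxorubicin. Resistance index = resistant IC50/parental IC50.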

LoVo [8] = experiment: Resistance index, ratio of IC50 for human LoVo/DX cells to IC50 for human LoVo cells; format: functional; in short: as §2
[9] = Cytotoxicity against human LoVo/DX cells after 72 hrs by MTT assay; format: functional, cell-based; in short: as §2

SMILES	IC50 (HL-60)	IC50 (HeLa)	IC50 (HT-29)	IC50 (MCF7)	IC50 [1]	IC50 (Jurkat)	IC50 (A549)	IC50 [2]	Activity [3]	inhibition (Bos taurus [4])	IC50 [5]	inhibition (Bos taurus [6])	IC50 (LoVo [7])	Ratio IC50 (LoVo [8])	IC50 [9]
COC(=O)c1sc2cccc(C)c2c1Nc1cc(OC)c(OC)c(OC)c1	3380 nM	1300 nM	1020 nM	8190 nM	2500 nM	6710 nM	4580 nM	–	–	–	–	–	–	–	–
CC(=O)O[C@H]1C(=O)[C@@]2(C)[C@H]([C@H](OC(=O)c3ccccc3)[C@]3(O)C[C@H](OC(=O)[C@H](O)[C@@H](NC(=O)c4ccccc4)c4ccccc4)C(C)=C1C3(C)C)[C@]1(OC(C)=O)CO[C@@H]1C[C@@H]2O [PACLITAXEL]	–	–	–	–	–	–	–	92.3 nM	–	–	–	–	–	–	–
COc1ccc(/C=C\c2cc(OC)c(OC)c(OC)c2)cc1OP(=O)([O-])[O-].[Na+].[Na+] [FOSBRETABULIN DISODIUM]	–	–	–	–	–	–	–	–	44.5%	–	–	–	–	–	–
CCOC(=O)c1sc2cc(C)ccc2c1Nc1cc(OC)c(OC)c(OC)c1	3.9 nM	0.38 nM	6 nM	9 nM	1.5 nM	0.4 nM	7.2 nM	–	–	89%	1100 nM	58%	–	–	–
COC(=O)c1sc2cc(C)ccc2c1Nc1cc(OC)c(OC)c(OC)c1	20.5 nM	0.31 nM	1.9 nM	1.2 nM	0.7 nM	0.6 nM	10.8 nM	–	–	95%	1200 nM	71%	–	–	–
CCOC(=O)c1sc2ncccc2c1Nc1cc(OC)c(OC)c(OC)c1	6100 nM	2100 nM	2260 nM	5280 nM	1850 nM	8450 nM	7160 nM	–	–	–	–	–	–	–	–
CCOC(=O)c1sc2cccc(C)c2c1Nc1cc(OC)c(OC)c(OC)c1	7380 nM	2520 nM	3610 nM	4150 nM	1930 nM	5670 nM	6250 nM	–	–	–	–	–	–	–	–
COC(=O)c1sc2ccccc2c1Nc1cc(OC)c(OC)c(OC)c1	1540 nM	427 nM	299 nM	795 nM	179 nM	490 nM	2850 nM	–	–	–	–	–	–	–	–
COc1cccc2c1C(=O)c1c(O)c3c(c(O)c1C2=O)C[C@@](O)(C(=O)CO)C[C@@H]3O[C@H]1C[C@H](N)[C@H](O)[C@H](C)O1 [DOXORUBICIN]	–	–	–	–	–	–	–	–	–	–	–	–	95.6 nM	118	11300 nM
